In ChEMBL document CHEMBL1127326, “Antitumor agents. 148. Synthesis and biological evaluation of novel 4 beta-amino derivatives of etoposide with better pharmacological profiles” (1994):
pIC50: −log10 of the molar value. Values joined by “and” are separate entries in the source; they are usually repeats but may differ in a detail not shown here. Equal entries are not always repeated.

What was measured:
[1] = tested on: KB; test: Cytotoxicity against KB cells after a 3 day incubation; assay type: functional, Homo sapiens; conditions: read-out: ID50 (the source's name)
Outline: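 KB cells (parental ATCC line and resistant variants) exposed to drug at five concentrations […] for 3 days. ID50 is the concentration giving 50% reduction in cell number, derived from the degree of inhibition at the five concentrations.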

[2] = tested on: Tumor Cell line; test: Drug molar concentration required to inhibit 50% of human tumor cell growth; assay type: functional
Outline: (§1)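 NCI panel of 54 human tumor lines from eight cancer types, mostly seeded at 20 000 cells/well. Cells were preincubated 24 h without drug, then exposed to five 10-fold dilutions for 48 h, fixed and stained with sulforhodamine B, and read spectrophotometrically. Versus control, GI50 (50% growth inhibition), TGI (0% growth) and LC50 (−50% growth) were calculated; mean graph midpoints average all lines.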

[3] = tested on: Tumor Cell line; test: Drug concentration required to inhibit total cell growth; assay type: functional, Homo sapiens; conditions: read-out: Log TGI (converted); outline: as §1
[4] = tested on: Nucleic Acid; test: Percentage inhibition of cellular protein-DNA complex formation; assay type: functional; conditions: Homo sapiens
[5] = tested on: Tumor Cell line; test: Drug concentration required to cause 50% cell death; assay type: functional, Homo sapiens; conditions: Homo sapiens, Tumor Cell line
Outline: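 NCI in vitro panel of 54 human tumor cell lines from eight cancer types, mostly seeded at 20 000 cells/well and preincubated 24 h without drug. Five 10-fold dilutions were then added for a further 48 h. Cells were fixed in situ and stained with sulforhodamine B, and bound dye was read spectrophotometrically. LC50 (−50% growth versus control) was taken from five-point dose-response curves and reported as the log10 mean-graph midpoint across lines.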

[6] = molecular target: T1, DNA topoisomerase II (Homo sapiens) (UniProt P11388+Q02880); test: 50% inhibition of human DNA topoisomerase II; assay type: protein assay
[7] = molecular target: T1, DNA topoisomerase II (Homo sapiens); test: 50% inhibition of human DNA topoisomerase II was measured; assay type: protein assay

SMILES | pIC50 [1] | GI50 [2] [nM] | TGI [3] [nM] | Complex formation [4] | pIC50 ([1]; Homo sapiens, KB, 72 h) | GI50 ([2]; Homo sapiens, Tumor Cell line) [nM] | LC50 [5] [nM] | TGI ([3]; Homo sapiens, Tumor Cell line) [nM] | ID50 [6] [nM] | ID50 [7] [nM]
COc1cc([C@@H]2c3cc4c(cc3[C@@H](NCCN3CCOCC3)[C@H]3COC(=O)[C@H]23)OCO4)cc(OC)c1O | 5.70 | 1820 | 11500 |  |  |  |  |  |  | 
CCOC(=O)CC[C@H](NC(=O)c1ccc(N[C@@H]2c3cc4c(cc3[C@@H](c3cc(OC)c(O)c(OC)c3)[C@H]3C(=O)OC[C@@H]32)OCO4)cc1)C(=O)OCC |  |  |  | 83% | > 6.40 | 50.1 | 2880 | 339 | 100000 | 
COc1cc([C@@H]2c3cc4c(cc3[C@@H](NCCN3CCCCC3)[C@H]3COC(=O)[C@H]23)OCO4)cc(OC)c1O |  |  |  |  | 5.80 | 427 | 36300 | 3720 |  | 
COc1cc([C@@H]2c3cc4c(cc3[C@@H](NC3CCN(Cc5ccccc5)CC3)[C@H]3COC(=O)[C@H]23)OCO4)cc(OC)c1O |  |  |  |  |  |  |  |  | 100000 | 50000
COc1cc([C@@H]2c3cc4c(cc3[C@@H](NCCN(C)C)[C@H]3COC(=O)[C@H]23)OCO4)cc(OC)c1O |  |  |  | 203% and 183% |  |  |  |  | 25000 | 
COc1cc([C@@H]2c3cc4c(cc3[C@@H](NCCCN(C)C)[C@H]3COC(=O)[C@H]23)OCO4)cc(OC)c1O | 5.94 |  |  |  |  | 550 | 13500 | 2820 |  | 
